Data as given in article PMC5659729 (Life sciences, 2017).
Entries after “also recorded” stand apart in the source; their conditions may differ.

Legend:
[1] = tested on: Swiss Webster mice; assay: Diclofenac-induced gastric ulcers, ulcer index scoring; format: in vivo
[2] = tested on: gastric mucosa of Swiss Webster mice; assay: Histopathological evaluation of stomach sections; format: in vivo; conditions: DCF 100 mg/kg alone or after TPPU 0.1 mg/kg or OME 50 mg/kg
[3] = tested on: TNF-α; assay: Inflammatory marker in serum by ELISA; format: in vivo, mice; conditions: for Level of TNF-α in serum versus DCF: pre-treatment TPPU 0.1 mg/kg or OME 50 mg/kg before DCF 100 mg/kg
[4] = tested on: IL-6; assay: Inflammatory marker in serum by ELISA; format: in vivo, mice; conditions: for Level of IL-6 in serum versus DCF: pre-treatment TPPU 0.1 mg/kg or OME 50 mg/kg before DCF 100 mg/kg; for Level of IL-6 in serum versus vehicle: DCF 100 mg/kg p.o. single dose
Method in brief: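 Blood without anticoagulant was collected at sacrifice 6 h post-dose and spun at 4 °C. Serum IL-6 was measured with a pre-coated mouse ELISA kit, in duplicate, n=3–4 animals, reported as mean ± SD.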

[5] = tested on: gastric epithelial cells; assay: TUNEL assay of gastric cell apoptosis; format: in vivo, mice; conditions: for DCF-induced apoptosis of stomach epithelial cells (TUNEL) versus DCF: pre-treatment TPPU 0.1 mg/kg or OME 50 mg/kg before DCF 100 mg/kg
[6] = tested on: COX; assay: PGE2 in stomach as marker of COX activity; format: in vivo, mice; conditions: TPPU 0.1 mg/kg or OME 50 mg/kg + DCF 100 mg/kg
[7] = tested on: TxB2/PGE2; assay: PGE2 and TxB2 in plasma; format: in vivo, mice; conditions: for Level of TxB2/PGE2 in plasma of DCF treated mice: TPPU 0.1 mg/kg or omeprazole 50 mg/kg + DCF 100 mg/kg
[8] = cited from earlier work
[9] = 16 h after radioactive omeprazole administration; cited from earlier work
[10] = tested on: CYP3A4; conditions: cited from earlier work
[11] = tested on: piroxicam-induced inflammatory bowel disease; conditions: cited from earlier work
[12] = Quantification of drugs in plasma by LC-MS/MS; format: in vivo, mice; conditions: for Alterations in blood levels when TPPU and DCF co-administered: TPPU 0.1 mg/kg/day + DCF 100 mg/kg
[13] = mice; cited from earlier work
[14] = tested on: DCF-induced intestinal ulcers; conditions: cited from earlier work
[15] = tested on: recombinant mouse sEH; conditions: affinity purified recombinant mouse sEH; cited from earlier work
[16] = Quantification of pH in gastric content; format: in vivo, mice; conditions: DCF 100 mg/kg single dose; TPPU 0.1 mg/kg 7 days + DCF; omeprazole 50 mg/kg 5 days + DCF

Structure (SMILES): COc1ccc2[nH]c([S+]([O-])Cc3ncc(C)c(OC)c3C)nc2c1 (stereo not shown) [Omeprazole]
- Incidence of ulceration relative to TPPU + DCF treated animals ([1]; OME 50 mg/kg + DCF 100 mg/kg versus TPPU 0.1 mg/kg + DCF): higher
- Histopathological observation of gastric mucosa [2]: minimized gastric erosion
- Level of TNF-α in serum versus DCF ([3]; listed as OME): normalized the level of these cytokines
- Level of IL-6 in serum versus DCF ([4]; listed as OME): normalized the level of these cytokines
- DCF-induced apoptosis of stomach epithelial cells (TUNEL) versus DCF ([5]; listed as OME): decreased apoptosis significantly
- Effect on COX activity in stomach (level of PGE2) of DCF treated mice [6]: did not increase the activity of COX
- Level of TxB2/PGE2 in plasma of DCF treated mice [7]: increased the level of TxB2/PGE2
- Half-life monitored in the blood [8]: 5 to 15 min
- Radioactivity of the stomach relative to blood [9]: 100 times
- Effect on activity of CYP3A4 [10]: increase activity of CYP3A4

Structure (SMILES): O=C(NC12CC3CC(CC(C3)C1)C2)N[C@H]1CC[C@H](Oc2ccc(C(=O)O)cc2)CC1 [t-AUCB, trans-4-[4-(3-adamantan-1-yl-ureido)-cyclohexyloxy]-benzoic acid]
- Effect on piroxicam-induced inflammatory bowel disease [11]: decrease piroxicam (a COX inhibitor)-induced inflammatory bowel disease

Structure (SMILES): CCC(=O)N1CCC(NC(=O)Nc2ccc(OC(F)(F)F)cc2)CC1 [TPPU, N-[1-(1-oxopropyl)-4-piperidinyl]-N′-[4-(trifluoromethoxy)phenyl)-urea]
- Histopathological observation of gastric mucosa [2]: Ulceration was minimal
- Level of TNF-α in serum versus DCF [3]: normalized the level of these cytokines; also recorded: decreased level of TNF-α significantly
- Level of IL-6 in serum versus DCF [4]: normalized the level of these cytokines; also recorded: decreased level of IL-6 significantly
- DCF-induced apoptosis of stomach epithelial cells (TUNEL) versus DCF [5]: decreased DCF-induced apoptosis of gastric cells; also recorded: decreased apoptosis significantly
- Effect on COX activity in stomach (level of PGE2) of DCF treated mice [6]: did not increase the activity of COX
- Level of TxB2/PGE2 in plasma of DCF treated mice [7]: increased the level of TxB2/PGE2
- Oral availability [13]: high oral availability
- Effect on DCF-induced intestinal ulcers [14]: decreased DCF-induced intestinal ulcers

Structure (SMILES): O=C(O)Cc1ccccc1Nc1c(Cl)cccc1Cl [Diclofenac, diclofenac sodium]
- Gastric ulcer score 18 h after dosing ([1]; single DCF dose 100 mg/kg, 18 h): returned to normal levels
- Histopathological observation of gastric mucosa [2]: ulceration was observed
- Effect on pH of stomach (gastric content) [16]: did not alter the pH of stomachs
- concentration at 6 h ([12]; Swiss Webster, mouse, plasma, oral, Mean plasma concentration of DCF, mice that received DCF or DCF + TPPU): 4000 ng/mL
- Alterations in blood levels when TPPU and DCF co-administered [12]: not observed
- Mean plasma concentration of diclofenac, diclofenac only versus DCF + OME ([12]; difference not significant, n=4): approximately 2 times
- Level of TNF-α in serum versus vehicle ([3]; DCF 100 mg/kg p.o. single dose): significant increase (p < 0.05); also recorded: increased level of TNF-α significantly
- Level of IL-6 in serum versus vehicle [4]: increased levels of IL-6 significantly
- Level of IL-6 in serum versus vehicle ([4]; listed as DCF): significant increase (p < 0.05)
- Apoptosis of stomach epithelial cells (TUNEL positive cells) versus vehicle ([5]; DCF 100 mg/kg, listed as DCF): increased apoptosis significantly
- Levels of TxB2/PGE2 in plasma versus vehicle ([7]; DCF 100 mg/kg): significantly decreased
- Levels of PGE2 in plasma versus vehicle ([7]; data not shown): not statistically (data not shown) different
- Level of TxB2 in plasma ([7]; mice treated with only DCF, level of detection 20 pM): < 20 pM
